13 molecules from ChEMBL document CHEMBL1125326, “Potent gonadotropin releasing hormone antagonists with low histamine-releasing activity” (J Med Chem, 1992) can be followed below.

Values after ≈ are worked out from the molar mass of the structure shown. Non-standard residues stand in square brackets, D forms with d. Residues, ends and D or L forms follow the SMILES beside them. dPhe(4-F) = N[C@H](Cc1ccc(F)cc1)C(=O)O; d2Nal = N[C@H](Cc1ccc2ccccc2c1)C(=O)O

For experiment [1], the species on record is Rattus norvegicus. The experiment in a line: Evaluated for the release of histamine in rats (based on 10 animals per dose group). It counts as functional, organism-based.
For experiment [2], the system named is Rattus norvegicus. The experiment in a line: Evaluated for the anti-ovulatory activity (rats were injected subcutaneously at noon on proestrus). The experiment is classed as functional. The method, boiled down: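 Female rats with at least two consecutive normal 4-day cycles, confirmed by vaginal lavage cytology, were dosed once s.c. at noon on proestrus in 50% propylene glycol/0.9% saline. On the morning of expected estrus, the oviducts were examined for ovulated eggs, which were counted. The effective dose came from % females ovulating plotted against log dose, usually with ≥3 dose groups (10 rats per group total).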

`CC(=O)N[C@H](Cc1ccc2ccccc2c1)C(=O)N[C@H](Cc1ccc(Cl)cc1)C(=O)N[C@H](Cc1cccnc1)C(=O)N[C@@H](CO)C(=O)N[C@@H](Cc1ccc(O)cc1)C(=O)N[C@H](Cc1cccnc1)C(=O)N[C@@H](CC(C)C)C(=O)N[C@@H](CCCCNC1=NCCCN1)C(=O)N1CCC[C@H]1C(=O)N[C@H](C)C(N)=O`: the midpoint of the response in the experiment listed under Rattus norvegicus [1], the EC50, lay at 20 µg/mL (≈ 13.5 µM). Also, the ED50 in the experiment with Rattus norvegicus [2] came out at 0.68 µg.

`CC(=O)N[C@H](Cc1ccc2ccccc2c1)C(=O)N[C@H](Cc1ccc(Cl)cc1)C(=O)N[C@H](Cc1cccnc1)C(=O)N[C@@H](CO)C(=O)N[C@@H](CCCN=C(N)N)C(=O)N[C@H](CCC(=O)N[C@@H](C)C(=O)N[C@@H](C)C(=O)O)C(=O)N[C@@H](CC(C)C)C(=O)N[C@@H](CCCN=C(N)N)C(=O)N1CCC[C@H]1C(=O)N[C@H](C)C(N)=O` registered an EC50 in the experiment listed under Rattus norvegicus [1] of 1.6 µg/mL (≈ 1.04 µM). This molecule displayed an ED50 with Rattus norvegicus [2] of less than 1.5 µg.

For `CC(=O)N[C@H](Cc1ccc2ccccc2c1)C(=O)N[C@H](Cc1ccc(F)cc1)C(=O)N[C@H](Cc1c[nH]c2ccccc12)C(=O)N[C@@H](CO)C(=O)N[C@@H](Cc1ccc(O)cc1)C(=O)N[C@H](CCCN=C(N)N)C(=O)N[C@@H](CC(C)C)C(=O)N[C@@H](CCCN=C(N)N)C(=O)N1CCC[C@H]1C(=O)NCC(N)=O` (Ac-[d2Nal][dPhe(4-F)][dW]SY[dR]LRPG-NH2), in the experiment listed under Rattus norvegicus [1], the response was half-maximal at 0.51 µg/mL (≈ 0.355 µM) (EC50). For the same molecule, the ED50 with Rattus norvegicus [2] is 2.4 µg.

The molecule `CC(=O)N[C@H](Cc1ccc2ccccc2c1)C(=O)N[C@H](Cc1ccc(Cl)cc1)C(=O)N[C@H](Cc1c[nH]c2ccccc12)C(=O)N[C@@H](CO)C(=O)N[C@@H](CCCN=C(N)N)C(=O)N[C@H](Cc1c[nH]c2ccccc12)C(=O)N[C@@H](CC(C)C)C(=O)N[C@@H](CCCCNC1=NCCCN1)C(=O)N1CCC[C@H]1C(=O)N[C@H](C)C(N)=O` gave an EC50 in the experiment listed under Rattus norvegicus [1] of 0.81 µg/mL (≈ 0.524 µM). In the experiment on Rattus norvegicus [2], this molecule registered an ED50 greater than 2 µg.

For the molecule `CCCC/N=C(\N)NCCCC[C@H](NC(=O)[C@H](CC(C)C)NC(=O)[C@@H](Cc1c[nH]c2ccccc12)NC(=O)[C@H](Cc1ccc(O)cc1)NC(=O)[C@H](CO)NC(=O)[C@@H](Cc1c[nH]c2ccccc12)NC(=O)[C@@H](Cc1ccc(Cl)cc1)NC(=O)[C@@H](Cc1ccc2ccccc2c1)NC(C)=O)C(=O)N1CCC[C@H]1C(=O)N[C@H](C)C(N)=O`, in the experiment listed under Rattus norvegicus [1], the EC50 was determined as 1.6 µg/mL (≈ 1.02 µM). This molecule displayed an ED50 with Rattus norvegicus [2] of roughly 1.3 µg.

The molecule `CCCC/N=C(\N)NCCCC[C@H](NC(=O)[C@H](CC(C)C)NC(=O)[C@@H](CCCCN/C(N)=N/CCCC)NC(=O)[C@H](Cc1ccc(O)cc1)NC(=O)[C@H](CO)NC(=O)[C@@H](Cc1cccnc1)NC(=O)[C@@H](Cc1ccc(Cl)cc1)NC(=O)[C@@H](Cc1ccc2ccccc2c1)NC(C)=O)C(=O)N1CCC[C@H]1C(=O)N[C@H](C)C(N)=O` came in with an EC50 in the experiment filed under Rattus norvegicus [1] of 0.64 µg/mL (≈ 0.408 µM). The molecule also yielded an ED50 in the experiment with Rattus norvegicus [2] of roughly 0.9 µg.

In turn, `CC/N=C(\NCC)NCCCC[C@@H](NC(=O)[C@H](Cc1ccc(O)cc1)NC(=O)[C@H](CO)NC(=O)[C@@H](Cc1cccnc1)NC(=O)[C@@H](Cc1ccc(Cl)cc1)NC(=O)[C@@H](Cc1ccc2ccccc2c1)NC(C)=O)C(=O)N[C@@H](Cc1ccccc1)C(=O)N[C@@H](CCCN=C(N)N)C(=O)N1CCC[C@H]1C(=O)N[C@H](C)C(N)=O` returned an EC50 in the experiment listed under Rattus norvegicus [1] of less than 0.01 µg/mL. Moreover, the ED50 in the experiment on Rattus norvegicus [2] stood at 0.5 µg.

For the molecule `CC/N=C(\NCC)NCCCC[C@H](NC(=O)[C@H](CC(C)C)NC(=O)[C@@H](Cc1cccnc1)NC(=O)[C@H](Cc1ccc(O)cc1)NC(=O)[C@H](CO)NC(=O)[C@@H](Cc1cccnc1)NC(=O)[C@@H](Cc1ccc(Cl)cc1)NC(=O)[C@@H](Cc1ccc2ccccc2c1)NC(C)=O)C(=O)N1CCC[C@H]1C(=O)N[C@H](C)C(N)=O`, a half-maximal response in the experiment filed under Rattus norvegicus [1] (EC50) required 196 µg/mL (≈ 131 µM). Further, the ED50 in the experiment on Rattus norvegicus [2] is 0.6 µg.

For the molecule `CCCC/N=C(\N)NCCCC[C@H](NC(=O)[C@H](CC(C)C)NC(=O)[C@@H](Cc1cccnc1)NC(=O)[C@H](Cc1ccc(O)cc1)NC(=O)[C@H](CO)NC(=O)[C@@H](Cc1cccnc1)NC(=O)[C@@H](Cc1ccc(Cl)cc1)NC(=O)[C@@H](Cc1ccc2ccccc2c1)NC(C)=O)C(=O)N1CCC[C@H]1C(=O)N[C@H](C)C(N)=O`, the EC50 in the experiment filed under Rattus norvegicus [1] stood at 15.7 µg/mL (≈ 10.5 µM). In the experiment on Rattus norvegicus [2], this molecule returned an ED50 of 1.2 µg.

Take `CC(=O)N[C@H](Cc1ccc2ccccc2c1)C(=O)N[C@H](Cc1ccc(Cl)cc1)C(=O)N[C@H](Cc1cccnc1)C(=O)N[C@@H](CO)C(=O)N[C@@H](CCCN=C(N)N)C(=O)N[C@H](Cc1cccnc1)C(=O)N[C@@H](CC(C)C)C(=O)N[C@@H](CCCCNC1=NCCCN1)C(=O)N1CCC[C@H]1C(=O)N[C@H](C)C(N)=O`: in the experiment listed under Rattus norvegicus [1], the EC50 was determined as 1.5 µg/mL (≈ 1.02 µM). The molecule further came in with an ED50 with Rattus norvegicus [2] of 0.295 µg.

In turn, `CC(=O)N[C@H](Cc1ccc2ccccc2c1)C(=O)N[C@H](Cc1ccc(Cl)cc1)C(=O)N[C@H](Cc1c[nH]c2ccccc12)C(=O)N[C@@H](CO)C(=O)N[C@@H](Cc1ccc(O)cc1)C(=O)N[C@H](CCCCNC1=NCCCN1)C(=O)N[C@@H](CC(C)C)C(=O)N[C@@H](CCCCN=C(N)N)C(=O)N1CCC[C@H]1C(=O)N[C@H](C)C(N)=O` showed an EC50 in the experiment listed under Rattus norvegicus [1] of 0.41 µg/mL (≈ 0.267 µM). In the experiment with Rattus norvegicus [2], this molecule yielded an ED50 of 0.56 µg.

In the case of `CC(=O)N[C@H](Cc1ccc2ccccc2c1)C(=O)N[C@H](Cc1ccc(Cl)cc1)C(=O)N[C@H](Cc1cccnc1)C(=O)N[C@@H](CO)C(=O)N[C@@H](CCCN=C(N)N)C(=O)N[C@H](Cc1cccnc1)C(=O)N[C@@H](CC(C)C)C(=O)N[C@@H](CCCCN=C(NCC(F)(F)F)NCC(F)(F)F)C(=O)N1CCC[C@H]1C(=O)N[C@H](C)C(N)=O`, in the experiment filed under Rattus norvegicus [1], the EC50 was 0.95 µg/mL (≈ 0.596 µM). Further, the ED50 in the experiment with Rattus norvegicus [2] was 0.595 µg.

In the experiment listed under Rattus norvegicus [1], `CCCC/N=C(/N)NCCCC[C@@H](NC(=O)[C@H](Cc1ccc(O)cc1)NC(=O)[C@H](CO)NC(=O)[C@@H](Cc1cccnc1)NC(=O)[C@@H](Cc1ccc(F)cc1)NC(=O)[C@@H](Cc1ccc2ccccc2c1)NC(C)=O)C(=O)N[C@@H](CC(C)C)C(=O)N[C@@H](CCCCN=C(NCC(F)(F)F)NCC(F)(F)F)C(=O)N1CCC[C@H]1C(=O)N[C@H](C)C(N)=O` came in with an EC50 of 59 µg/mL (≈ 35.5 µM). Moreover, in the experiment with Rattus norvegicus [2], the ED50 came out at 1 µg.
